Measured values published in publication PMC9575405 (ACS infectious diseases, 2021).

What was measured:
[1] = system: S. aureus Smith; experiment: Mouse septicemia model; type: in vivo; details: 10 mg/kg i.v., five mice
Summary of the method: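 CD-1 female mice (18–20 g), acclimated 5 days, were infected i.p. with 0.5 ml of S. aureus (overnight liquid culture diluted 1:10, grown 5 h shaking) diluted in 5% hog gastric mucin, pH 7.4, to give ≥90% mortality within 48 h (1.6 × 10^6 CFU). Single slow i.v. bolus at 10 mL/kg 1 h post-infection. Five mice per treatment group; ten vehicle-dosed infection controls. Read-out: survival.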

[2] = system: S. aureus ATCC 13709 (Smith); experiment: Mouse abscess infection model; type: in vivo; details: after 26 h; orally at 20 mg/kg
Summary of the method: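 Female CD-1 mice were infected s.c. in the right flank under anaesthesia with 0.25 mL inoculum (OD625 0.1 saline suspension from plate culture; target 1.0×10^6, actual 1.4×10^6 CFU/mouse) mixed with […] beads. From 2 h post-infection, test compounds were injected into the abscess (100 uL), repeated 12 h later; positive control was oral. Five per group; T=0 group sampled. Abscess CFU at 26 h; mean and SD.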

Structure (SMILES)	survival [1]	increase in CFUs [2]
CN[C@H](CC(C)C)C(=O)N[C@H]1C(=O)N[C@@H](CC(N)=O)C(=O)N[C@H]2C(=O)N[C@H]3C(=O)N[C@H](C(=O)N[C@H](C(=O)O)c4cc(O)cc(O)c4-c4cc3ccc4O)[C@H](O)c3ccc(c(Cl)c3)Oc3cc2cc(c3O[C@@H]2O[C@H](CO)[C@@H](O)[C@H](O)[C@H]2O[C@H]2C[C@](C)(N)[C@H](O)[C@H](C)O2)Oc2ccc(cc2Cl)[C@H]1O [vancomycin]	all five mice	–
CC(=O)NC[C@H]1CN(c2ccc(N3CCOCC3)c(F)c2)C(=O)O1 [linezolid]	–	1 log10
